Laboratory results published in article PMC8453771 (Journal of Clinical Pharmacology, 2021).
Like-named read-outs stand apart in the source and are kept apart here.

How the values were obtained:
[1] = type: in vivo, human
Method in brief: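 Pooled noncompartmental data from 17 phase 1 studies in healthy subjects, fasted or light meal, no co-administered drugs; solution, suspension or tablet, 0.5–300 mg. Single dose: AUCinf; multiple dose: steady-state AUCtau (tau 24 h), day-1 Cmax.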

UGT1A9 [2] = assay: UGT1A9 genotype analysis of ertugliflozin AUC pooled from phase 1 studies; type: in vivo, human; conditions: for Predicted mean (90% CI) ertugliflozin AUC: Wild type, fasted
Method in brief: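 AUC pooled from 20 phase 1 studies of fasted oral tablets in genotyped healthy subjects. Linear AUC-versus-dose model as for dose proportionality. Three UGT1A9 variants (*1b homozygous/heterozygous, -2152 heterozygous, *3 heterozygous) entered together as categorical covariates on slope, giving fold change versus wild type for all alleles.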

[3] = cited from earlier work
UGT1A9 [4] = conditions: in vitro; cited from earlier work
UGT2B7 and UGT2B4 = conditions: in vitro; cited from earlier work
[5] = coadministration of rifampin; cited from earlier work
[6] = coadministration of mefenamic acid; PBPK modeling; cited from earlier work
[7] = primary metabolites in plasma; cited from earlier work
[8] = 5-mg tablet, fasted state, full model bootstrap

For CCOc1ccc(Cc2cc([C@]34OC[C@](CO)(O3)[C@@H](O)[C@H](O)[C@H]4O)ccc2Cl)cc1 [ertugliflozin], the “predicted mean AUC” value [1, 8] was 437 ng·h/mL, the “predicted mean Cmax” value [1, 8] was 88.7 ng/mL and the “predicted mean AUC” value ([1]; 15-mg tablet, fasted state, full model bootstrap) was 1380 ng·h/mL. The “AUC higher versus the tablet form” value ([1]; administered as a solution) was 16%, the “Cmax lower versus the tablet form” value ([1]; administered as a solution) was 18% and the “AUC lower relative to fasting administration” value ([1]; administered with a light meal) was 10%. The “Cmax lower relative to fasting administration” value ([1]; administered with a light meal) was 46%, the “AUC intercept, Estimate (RSE, %)” value ([1]; base model) was “–26.5 (28.8) ng·h/mL” and the “AUC slope, Estimate (RSE, %)” value ([1]; base model, AUC as linear function of dose) was 93.2 (1.50) ng·h/mL/mg. The “Cmax slope, Estimate (RSE, %)” value ([1]; base model, Cmax as linear function of dose) was 16.2 (2.20) ng/mL/mg, the “relationship of AUC and Cmax to dose” value ([1]; dose range 0.5 to 300 mg, healthy subjects) was “dose‐proportional” and the “AUC intercept, Estimate (RSE, %)” value ([1]; full model) was “–33.7 (33.2) ng·h/mL”. The “Solution covariate: fold change in AUC slope vs tablet, Estimate (RSE, %)” value ([1]; full model) was 1.16 (6.35), the “Solution covariate: fold change in Cmax slope vs tablet, Estimate (RSE, %)” value ([1]; full model) was 0.821 (7.08) and the “Suspension covariate: fold change in AUC slope vs tablet, Estimate (RSE, %)” value ([1]; full model) was 1.04 (3.44). The “Suspension covariate: fold change in Cmax slope vs tablet, Estimate (RSE, %)” value ([1]; full model) was 0.897 (4.77), the “effect of suspension formulation on AUC or Cmax relative to tablet” value ([1]; full model) was “did not have a significant effect” and the “AUC slope, Estimate (RSE, %)” value ([1]; full model, tablet, fasted) was 94.1 (1.76) ng·h/mL/mg. The “Cmax slope, Estimate (RSE, %)” value ([1]; full model, tablet, fasted) was 17.7 (1.92) ng/mL/mg, the “decrease in AUC compared with wild-type UGT1A9” value (UGT1A9 [2]; UGT1A9-2152 heterozygous and UGT1A9*1b heterozygous variants combined) was 7.3% and the “combined effect on AUC (fold vs wild type)” value (UGT1A9 [2]; UGT1A9-2152 heterozygous and UGT1A9*1b heterozygous variants, 0.988 × 0.938) was 0.927. The “Predicted mean (90% CI) ertugliflozin AUC” value (UGT1A9 [2]; 5 mg tablet) was 436 ng·h/mL, the “Predicted mean (90% CI) ertugliflozin AUC” value (UGT1A9 [2]; 15 mg tablet) was 1410 ng·h/mL and the “AUC intercept, Estimate (RSE, %)” value (UGT1A9 [2]; base model) was “–63.9 (16.3) ng·h/mL”. The “AUC slope, Estimate (RSE, %)” value (UGT1A9 [2]; base model) was 96.7 (1.89) ng·h/mL/mg, the “AUC intercept, Estimate (RSE, %)” value (UGT1A9 [2]; full model) was “–50.1 (22.8) ng·h/mL” and the “effect of UGT1A9-2152 heterozygous variant on AUC” value (UGT1A9 [2]; full model, 95%CI included 1) was “did not have a significant effect”. For the same molecule, the “AUC slope, Estimate (RSE, %)” value (UGT1A9 [2]; full model, UGT1A9 wild-type subjects) was 97.1 (3.25) ng·h/mL/mg, the “clinical relevance of UGT1A9 genotype effect on ertugliflozin exposure” value (UGT1A9 [2]; healthy subjects) was “did not have any clinically meaningful effects” and the “effect of high-fat meal on ertugliflozin AUC” value ([3]; 15-mg commercial tablet) was “no meaningful effect”. The “effect on ertugliflozin exposure of administration with food” value [3] was “No clinically meaningful effect”, the “share of ertugliflozin biotransformation accounted for by glucuronidation” value [3] was roughly 90% and the “administered dose recovered in urine and feces as unchanged ertugliflozin” value ([3]; mass-balance study in humans) was roughly 35%. For the same molecule, the “median time to maximum plasma concentrations (Tmax)” value ([3]; multiple doses, fed) was 2.0 h, the “median time to maximum plasma concentrations (Tmax)” value ([3]; single doses, fasted) was 1.0 h and the “share of glucuronide metabolite formation catalyzed by UGT1A9” value (UGT1A9 [4]) was 81%. For the same molecule, the “share of ertugliflozin glucuronidation by UGT2B7 and UGT2B4” value (UGT2B7 and UGT2B4) was 19%, the “reduction in ertugliflozin AUC” value [5] was roughly 39% and the “increase in ertugliflozin AUC” value [6] was roughly 1.5 fold.
In the case of CCOc1ccc(Cc2cc([C@]34OC[C@](CO)(O3)[C@@H](O)[C@H](O[C@@H]3O[C@H](C(=O)O)[C@@H](O)[C@H](O)[C@H]3O)[C@H]4O)ccc2Cl)cc1 [ertugliflozin‐3‐O‐β‐glucuronide], the “pharmacological activity of metabolite” value [7] is listed as “pharmacologically inactive”.
In the case of ertugliflozin‐2‐O‐β‐glucuronide, the “pharmacological activity of metabolite” value [7] is given as “pharmacologically inactive”.
